Experimental data published in ChEMBL document CHEMBL1122234, “Oxidation of uric acid. 4. Synthesis, structure, and diabetogenic action of 5-imino-2,4,6(1H,3H,5H)-pyrimidinetrione salts and their alloxan-like covalent adducts” (1983).
Activity calls are given as the source filed them. No cut-off for these calls is given here.

How the values were obtained:
Rattus norvegicus [1] = test: Diabetogenic activity in Lewis strain of albino rats after ip administration; assay type: functional
Summary of the method: (§1)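 Male Lewis rats (200-230 g), 24 per dose level, fasted 12 h, then dosed by tail-vein iv injection, or ip as a saline suspension when poorly soluble. A rat counted as diabetic if glucosuria (>1%) appeared within 24 h and persisted 5 days. Blood sugar and islet histology were also observed. The dose making 50% of animals diabetic (ED50, mmol/kg) was estimated graphically.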

[2] = Relative potency compared to that of Alloxan in albino rats.; assay type: functional
Rattus norvegicus [3] = test: Diabetogenic activity in Lewis strain of albino rats after iv administration; assay type: functional; summary of the method: as §1
[4] = Relative potency compared to that of streptozotocin in albino rats.; assay type: functional
[5] = Relative potency compared to that of streptozotocin in albino rats; Inactive nondiabetogenic at the dose 2 g/kg ip; inactive; assay type: functional
Rattus norvegicus [6] = test: Diabetogenic activity in Lewis strain of albino rats after iv administration; Inactive nondiabetogenic at the dose 2 g/kg ip; inactive; assay type: functional, organism-based; summary of the method: as §1
[7] = Relative potency compared to that of Alloxan in albino rats; Inactive nondiabetogenic at the dose 2 g/kg ip; inactive; assay type: functional
[8] = Rattus norvegicus, iv, read-out: ED50

Compound | ED50 (Rattus norvegicus [1]) | Relative potency [2] | ED50 (Rattus norvegicus [3]; [8]) | Relative potency [4] | ED50 (Rattus norvegicus [3]) | Relative potency [5] | ED50 (Rattus norvegicus [6]) | Relative potency [7]
O=C1NC(=O)C2(O)NC(=O)NC2(O)N1 (configuration not stated) | 1060 µmol/kg | 1.1 |  |  |  |  |  | 
CN(N=O)C(=O)N[C@@H](C=O)[C@@H](O)[C@H](O)[C@H](O)CO [STREPTOZOCIN] |  | 2.1 | 150 µmol/kg | 1 |  |  |  | 
Cl.NC1(O)C(=O)NC(=O)NC1=O |  | 2.2 |  | 1.1 | 140 µmol/kg |  |  | 
Cl.N=C1C(=O)NC(=O)NC1=O |  | 2.2 |  | 1.1 | 140 µmol/kg |  |  | 
NC(=O)NC1(N)C(=O)NC(=O)NC1=O |  |  |  |  |  | inactive | inactive | inactive
Br.NC1(O)C(=O)NC(=O)NC1=O |  | 2.1 | 150 µmol/kg | 1 |  |  |  | 
O=C1NC(=O)C(O)(O)C(=O)N1 | 1120 µmol/kg | 1 | 310 µmol/kg | 0.5 |  |  |  | 
NC(=O)NC1(O)C(=O)NC(=O)NC1=O |  | 2.1 | 150 µmol/kg | 1 |  |  |  | 
Br.N=C1C(=O)NC(=O)NC1=O |  | 1.9 | 160 µmol/kg | 0.9 |  |  |  | 
